# Experimental data from ChEMBL document CHEMBL1144468, “Stepwise exposure of Staphylococcus aureus to pleuromutilins is associated with stepwise acquisition of mutations in rplC and minimally affects susceptibility to retapamulin” (2007).
# What was measured:
# Assay type in all cases: functional
# [1] = test system: Staphylococcus aureus; assay: Antibacterial activity against Staphylococcus aureus 2A1-1 with rplC G152D, D159Y and unmapped mutation
# Method in brief: (§1)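 Third-step mutants: second-step mutants were plated on five other pleuromutilins, each at 2 times its own MIC. Colonies appearing after extended incubation were replated at the selective concentration to confirm resistance. L3 was sequenced by colony PCR. These isolates grow very slowly; colonies form on blood agar only after more than 72 h.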
# [2] = test system: Staphylococcus aureus; assay: Antibacterial activity against Staphylococcus aureus RN4220 with rplC G152D, D159Y and G144R mutation; method in brief: as §1
# [3] = test system: Staphylococcus aureus; assay: Antibacterial activity against Staphylococcus aureus RN4220 with rplC G155R mutation
# Method in brief: (§2)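 Spontaneous first-step mutants of S. aureus RN4220. An overnight brain heart infusion culture was plated on LB agar with 1.0 µg/ml tiamulin. Colonies were patched to drug-free LB for 16 h at 37°C, then replica plated on LB agar with 1, 5, 10 and 20 µg/ml tiamulin. The rplC (L3) mutation was identified by colony PCR and sequencing.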
# [4] = test system: Staphylococcus aureus; assay: Antibacterial activity against Staphylococcus aureus RN4220 with rplC G152D, D159Y, G155R and H134N mutation; method in brief: as §1
# [5] = test system: Staphylococcus aureus; assay: Antibacterial activity against Staphylococcus aureus RN4220 with rplC G152D and D159Y mutation
# Method in brief: (§3)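 Second-step mutants came from the first-step L3 G152D RN4220 mutant. An overnight culture (2 x 10^9 CFU total) was plated on LB agar with 10 µg/ml tiamulin. Colonies were recultured on 10 µg/ml tiamulin to confirm resistance. L3 was sequenced after colony PCR.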
# [6] = test system: Staphylococcus aureus; assay: Antibacterial activity against Staphylococcus aureus 2A1-7 with rplC G152D, D159Y and unmapped mutation; method in brief: as §1
# [7] = test system: Staphylococcus aureus; assay: Antibacterial activity against Staphylococcus aureus RN4220 with rplC G152D, D159Y and G155R mutation; method in brief: as §1
# [8] = test system: Staphylococcus aureus; assay: Antibacterial activity against Staphylococcus aureus 2A1-7 fast2 with rplC D159Y and unmapped mutation
# Method in brief: (§4)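 Fast-growing variants of slow third-step mutants. Single colonies were streaked on unsupplemented LB agar and held more than 3 days at 37°C. At least 2 fast-growing colonies per mutant were purified on LB agar, then taken for MIC testing and sequencing.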
# [9] = test system: Staphylococcus aureus; assay: Antibacterial activity against Staphylococcus aureus RN4220 with rplC D159Y mutation; method in brief: as §2
# [10] = test system: Staphylococcus aureus; assay: Antibacterial activity against Staphylococcus aureus 2A1-8 with rplC G152D, D159Y and unmapped mutation; method in brief: as §1
# [11] = test system: Staphylococcus aureus; assay: Antibacterial activity against Staphylococcus aureus RN4220 with rplC S158L mutation; method in brief: as §2
# [12] = test system: Staphylococcus aureus; assay: Antibacterial activity against Staphylococcus aureus RN4220 with rplC G152D, D159Y, G155R and A150T mutation; method in brief: as §1
# [13] = test system: Staphylococcus aureus; assay: Antibacterial activity against wild type Staphylococcus aureus RN4220
# [14] = test system: Staphylococcus aureus; assay: Antibacterial activity against Staphylococcus aureus 2A1-1 fast2 with rplC D159Y and unmapped mutation; method in brief: as §4
# [15] = test system: Staphylococcus aureus; assay: Antibacterial activity against Staphylococcus aureus RN4220 with rplC G152D and G155R mutation; method in brief: as §3
# [16] = test system: Staphylococcus aureus; assay: Antibacterial activity against Staphylococcus aureus RN4220 with rplC G152D mutation; method in brief: as §2
# [17] = test system: Staphylococcus aureus; assay: Antibacterial activity against Staphylococcus aureus 2A1-7 fast1 with rplC D159Y and unmapped mutation; method in brief: as §4
# [18] = test system: Staphylococcus aureus; assay: Antibacterial activity against Staphylococcus aureus 2A1-1 fast1 with rplC D159Y and unmapped mutation; method in brief: as §4
Compound,MIC [1] [µg/mL],MIC [2] [µg/mL],MIC [3] [µg/mL],MIC [4] [µg/mL],MIC [5] [µg/mL],MIC [6] [µg/mL],MIC [7] [µg/mL],MIC [8] [µg/mL],MIC [9] [µg/mL],MIC [10] [µg/mL],MIC [11] [µg/mL],MIC [12] [µg/mL],MIC [13] [µg/mL],MIC [14] [µg/mL],MIC [15] [µg/mL],MIC [16] [µg/mL],MIC [17] [µg/mL],MIC [18] [µg/mL]
O=C(N[C@H](CO)[C@H](O)c1ccc([N+](=O)[O-])cc1)C(Cl)Cl [CHLORAMPHENICOL],8,8,8,8,8,4,4,8,4,4,4,8,4,8,8,8,8,8
C=C[C@]1(C)C[C@@H](OC(=O)CSCCN(CC)CC)[C@]2(C)[C@H](C)CC[C@]3(CCC(=O)[C@H]32)[C@@H](C)[C@@H]1O [TIAMULIN],64,32,4,2,16,64,> 64,2,4,32,2,4,0.25,2,16,4,2,2
CN(C)[C@@H]1C(O)=C(C(N)=O)C(=O)[C@@]2(O)C(O)=C3C(=O)c4c(O)cccc4[C@@](C)(O)[C@H]3C[C@@H]12 [TETRACYCLINE],≤ 0.06,0.25,0.25,0.25,0.25,≤ 0.06,0.25,0.25,0.25,≤ 0.06,0.25,0.25,0.25,0.25,0.25,0.25,0.25,0.25
C/C(=C\C(=O)OCCCCCCCCC(=O)O)C[C@@H]1OC[C@H](C[C@@H]2O[C@H]2[C@@H](C)[C@H](C)O)[C@@H](O)[C@H]1O [MUPIROCIN],,0.06,0.06,0.06,0.06,,0.06,,0.06,,0.06,0.06,0.06,,0.06,0.06,,
C=C[C@]1(C)C[C@@H](OC(=O)CS[C@@H]2C[C@H]3CC[C@@H](C2)N3C)[C@]2(C)[C@H](C)CC[C@]3(CCC(=O)[C@H]32)[C@@H](C)[C@@H]1O [RETAPAMULIN],8,4,0.5,0.125,1,8,4,0.25,0.25,2,0.25,0.25,≤ 0.06,0.25,1,0.25,0.25,0.25
C[C@H]1COc2c(N3CCN(C)CC3)c(F)cc3c(=O)c(C(=O)O)cn1c23.C[C@H]1COc2c(N3CCN(C)CC3)c(F)cc3c(=O)c(C(=O)O)cn1c23.O [LEVOFLOXACIN],0.25,0.25,0.5,0.5,0.25,0.25,0.25,0.25,0.5,0.25,0.5,0.125,0.5,0.25,0.25,0.5,0.25,0.5
